Laboratory results: ChEMBL document CHEMBL3808357, “Discovery of N-(3-((1-Isonicotinoylpiperidin-4-yl)oxy)-4-methylphenyl)-3-(trifluoromethyl)benzamide (CHMFL-KIT-110) as a Selective, Potent, and Orally Available Type II c-KIT Kinase Inhibitor for Gastrointestinal Stromal Tumors (GISTs)” (J Med Chem, 2016)

How the values were obtained:
[1] = Antiproliferative activity against mouse BAF3 cells; type: cell-based
[2] = target: Mast/stem cell growth factor receptor Kit (Homo sapiens) (UniProt P10721); test: Inhibition of Tel-fused cKIT (unknown origin) transfected in mouse BAF3 cells assessed as decrease in cell proliferation after 72 hrs by celltiter-glo/CCK8 assay; type: cell-based
Mast/stem cell growth factor receptor Kit (Homo sapiens), sequence (P10721 whole entry, the tested form may be a part): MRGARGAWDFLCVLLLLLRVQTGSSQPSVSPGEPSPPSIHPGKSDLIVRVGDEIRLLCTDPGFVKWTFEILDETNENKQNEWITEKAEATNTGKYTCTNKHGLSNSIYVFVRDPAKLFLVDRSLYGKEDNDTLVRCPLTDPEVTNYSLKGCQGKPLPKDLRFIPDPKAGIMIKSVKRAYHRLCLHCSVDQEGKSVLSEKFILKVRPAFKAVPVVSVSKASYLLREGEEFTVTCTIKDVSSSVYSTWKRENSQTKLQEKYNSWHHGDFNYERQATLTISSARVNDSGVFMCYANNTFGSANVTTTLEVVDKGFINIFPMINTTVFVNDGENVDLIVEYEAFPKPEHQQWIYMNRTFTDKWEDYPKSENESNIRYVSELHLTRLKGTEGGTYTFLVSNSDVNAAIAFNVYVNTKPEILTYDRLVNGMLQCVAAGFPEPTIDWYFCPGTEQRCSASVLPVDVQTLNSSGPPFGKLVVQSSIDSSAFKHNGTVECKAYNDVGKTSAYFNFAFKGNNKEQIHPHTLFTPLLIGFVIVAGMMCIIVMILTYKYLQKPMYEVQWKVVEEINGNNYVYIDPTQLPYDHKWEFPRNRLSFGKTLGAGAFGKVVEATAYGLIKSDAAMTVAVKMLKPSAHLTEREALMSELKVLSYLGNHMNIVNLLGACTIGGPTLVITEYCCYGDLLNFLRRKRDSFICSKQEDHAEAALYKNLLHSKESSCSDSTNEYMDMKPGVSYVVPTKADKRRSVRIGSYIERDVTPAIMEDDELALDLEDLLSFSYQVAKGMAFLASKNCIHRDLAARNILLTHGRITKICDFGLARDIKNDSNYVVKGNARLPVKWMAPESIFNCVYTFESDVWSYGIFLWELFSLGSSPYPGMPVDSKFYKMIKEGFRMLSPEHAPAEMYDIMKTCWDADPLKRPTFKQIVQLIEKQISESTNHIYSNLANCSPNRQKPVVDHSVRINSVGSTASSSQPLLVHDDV
How it was run: (§1)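 Cells were seeded at 1 to 3 × 10⁴ cells/mL with serial compound concentrations and incubated 72 h at 37 °C, 5% CO₂. Viability was read by CellTiter-Glo luminescence or CCK-8 absorbance (450/655 nm). GI50 values are from triplicate testing. GIST-T1 and CHO were grown in DMEM/10% FBS; GIST-882, GIST-48B and MV4-11 in IMDM/10% FBS; other lines in RPMI 1640/10% FBS.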

K562 = test: Antiproliferative activity against BCR-ABL dependent human K562 cells assessed as reduction in cell viability after 72 hrs by celltiter-glo/CCK8 assay; type: functional; conditions: K562, 72 h; how it was run: as §1
[3] = system: Mast/stem cell growth factor receptor Kit (Homo sapiens), P10721 [V559D]; test: Inhibition of Tel-fused cKIT V559D mutant (unknown origin) transfected in mouse BAF3 cells assessed as decrease in cell proliferation after 72 hrs by celltiter-glo/CCK8 assay; type: cell-based
Mast/stem cell growth factor receptor Kit (Homo sapiens), P10721 [V559D], sequence (P10721 whole entry V559D, the tested form may be a part): as the sequence (P10721 whole entry, the tested form may be a part) above, with V559D counted along it
How it was run: (§2)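 Stable BaF3 lines made by retroviral transduction with mutagenized TEL-KIT MSCV vectors, puromycin selection 48 h, then gradual IL-3 withdrawal until IL-3-independent; grown in RPMI 1640 with 10% FBS. Cells at 1 to 3 × 10⁴ cells/mL exposed to a concentration series for 72 h; viability read by CellTiter-Glo luminescence or CCK-8 absorbance (450/655 nm); GI50 from triplicate testing.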

[4] = system: Mast/stem cell growth factor receptor Kit (Homo sapiens), P10721 [V559D,V654A]; test: Inhibition of Tel-fused cKIT V559D/V654A double mutant (unknown origin) transfected in mouse BAF3 cells assessed as decrease in cell proliferation after 72 hrs by celltiter-glo/CCK8 assay; type: cell-based; how it was run: as §2
Mast/stem cell growth factor receptor Kit (Homo sapiens), P10721 [V559D,V654A], sequence (P10721 whole entry V559D/V654A, the tested form may be a part): as the sequence (P10721 whole entry, the tested form may be a part) above, with V559D, V654A counted along it

[5] = system: Mast/stem cell growth factor receptor Kit (Homo sapiens), P10721 [N822K]; test: Inhibition of Tel-fused cKIT N822K mutant (unknown origin) transfected in mouse BAF3 cells assessed as decrease in cell proliferation after 72 hrs by celltiter-glo/CCK8 assay; type: cell-based
Mast/stem cell growth factor receptor Kit (Homo sapiens), P10721 [N822K], sequence (P10721 whole entry N822K, the tested form may be a part): as the sequence (P10721 whole entry, the tested form may be a part) above, with N822K counted along it

[6] = system: Mast/stem cell growth factor receptor Kit (Homo sapiens), P10721 [V654A]; test: Inhibition of Tel-fused cKIT V654A mutant (unknown origin) transfected in mouse BAF3 cells assessed as decrease in cell proliferation after 72 hrs by celltiter-glo/CCK8 assay; type: cell-based; how it was run: as §2
Mast/stem cell growth factor receptor Kit (Homo sapiens), P10721 [V654A], sequence (P10721 whole entry V654A, the tested form may be a part): as the sequence (P10721 whole entry, the tested form may be a part) above, with V654A counted along it

[7] = target: Mast/stem cell growth factor receptor Kit (Homo sapiens) (UniProt P10721); test: Inhibition of Tel-fused cKIT L567P mutant (unknown origin) transfected in mouse BAF3 cells assessed as decrease in cell proliferation after 72 hrs by celltiter-glo/CCK8 assay; type: cell-based
[8] = system: Mast/stem cell growth factor receptor Kit (Homo sapiens), P10721 [V559D,T670I]; test: Inhibition of Tel-fused cKIT T670I/V559D double mutant (unknown origin) transfected in mouse BAF3 cells assessed as decrease in cell proliferation after 72 hrs by celltiter-glo/CCK8 assay; type: cell-based; how it was run: as §2
Mast/stem cell growth factor receptor Kit (Homo sapiens), P10721 [V559D,T670I], sequence (P10721 whole entry V559D/T670I, the tested form may be a part): as the sequence (P10721 whole entry, the tested form may be a part) above, with V559D, T670I counted along it

[9] = Antiproliferative activity against cKIT dependent human GISTT1 cells assessed as reduction in cell viability after 72 hrs by celltiter-glo/CCK8 assay; type: functional; conditions: GISTT1, 72 h; how it was run: as §1
MV4-11 = test: Antiproliferative activity against FLT3-ITD dependent human MV4-11 cells assessed as reduction in cell viability after 72 hrs by celltiter-glo/CCK8 assay; type: functional; conditions: MV4-11, 72 h; how it was run: as §1
[10] = Antiproliferative activity against cKIT dependent human GIST882 cells assessed as reduction in cell viability after 72 hrs by celltiter-glo/CCK8 assay; type: functional; conditions: GIST882, 72 h; how it was run: as §1
[11] = Antiproliferative activity against human GIST48B cells assessed as reduction in cell viability after 72 hrs by celltiter-glo/CCK8 assay; type: functional; how it was run: as §1
[12] = Antiproliferative activity against human U937 cells assessed as reduction in cell viability after 72 hrs by celltiter-glo/CCK8 assay; type: functional; conditions: U-937, 72 h; how it was run: as §1
[13] = Antiproliferative activity against FLT3-ITD dependent human MOLM14 cells assessed as reduction in cell viability after 72 hrs by celltiter-glo/CCK8 assay; type: functional; conditions: MOLM-14, 72 h; how it was run: as §1
[14] = Antiproliferative activity against human HL60 cells assessed as reduction in cell viability after 72 hrs by celltiter-glo/CCK8 assay; type: functional; conditions: HL-60, 72 h; how it was run: as §1
[15] = Antiproliferative activity against human Rec1 cells assessed as reduction in cell viability after 72 hrs by celltiter-glo/CCK8 assay; type: functional; conditions: Rec1, 72 h; how it was run: as §1
[16] = Antiproliferative activity against CHL cells assessed as reduction in cell viability after 72 hrs by celltiter-glo/CCK8 assay; type: cell-based, Cricetulus griseus; conditions: chinese hamster; how it was run: as §1
[17] = Antiproliferative activity against CHO cells assessed as reduction in cell viability after 72 hrs by celltiter-glo/CCK8 assay; type: cell-based, Cricetulus griseus; conditions: chinese hamster; how it was run: as §1
[18] = system: Mast/stem cell growth factor receptor Kit (Homo sapiens), P10721 [T670I]; test: Inhibition of Tel-fused cKIT T670I mutant (unknown origin) transfected in mouse BAF3 cells assessed as decrease in cell proliferation after 72 hrs by celltiter-glo/CCK8 assay; type: cell-based; how it was run: as §2
Mast/stem cell growth factor receptor Kit (Homo sapiens), P10721 [T670I], sequence (P10721 whole entry T670I, the tested form may be a part): as the sequence (P10721 whole entry, the tested form may be a part) above, with T670I counted along it

[19] = system: Mast/stem cell growth factor receptor Kit (Homo sapiens), P10721 [D816V]; test: Inhibition of Tel-fused cKIT D816V mutant (unknown origin) transfected in mouse BAF3 cells assessed as decrease in cell proliferation after 72 hrs by celltiter-glo/CCK8 assay; type: cell-based; how it was run: as §2
Mast/stem cell growth factor receptor Kit (Homo sapiens), P10721 [D816V], sequence (P10721 whole entry D816V, the tested form may be a part): as the sequence (P10721 whole entry, the tested form may be a part) above, with D816V counted along it

[20] = Antiproliferative activity against human BCR-ABL dependent MEG01 cells assessed as reduction in cell viability after 72 hrs by celltiter-glo/CCK8 assay; type: functional; conditions: MEG-01, 72 h
[21] = Antiproliferative activity against BCR-ABL dependent human KU812 cells assessed as reduction in cell viability after 72 hrs by celltiter-glo/CCK8 assay; type: functional; conditions: KU812, 72 h; how it was run: as §1

| Structure (SMILES) | GI50 [1] [µM] | GI50 [2] [µM] | GI50 (K562) [µM] | further results |
| --- | --- | --- | --- | --- |
| Cc1ccc(NC(=O)c2cccc(C(F)(F)F)c2)cc1OC1CCN(C(=O)c2ccccn2)CC1 | > 10 | 0.33 | > 10 | – |
| Cc1ccc(NC(=O)c2cccc(C(F)(F)F)c2)cc1OC1CCN(C(=O)c2cccnc2)CC1 | > 10 | 0.11 | 2.94 | – |
| COc1cccc(C(=O)Nc2ccc(C)c(OC3CCN(C(=O)c4cccnc4)CC3)c2)c1 | > 10 | 1.48 | > 10 | – |
| Cc1ccc(NC(=O)c2ccc(C)c(C(F)(F)F)c2)cc1OC1CCN(C(=O)c2cccnc2)CC1 | 5.47 | 0.083 | 5.85 | – |
| Cc1ccc(NC(=O)c2cc(Cl)cc(C(F)(F)F)c2)cc1OC1CCN(C(=O)c2cccnc2)CC1 | > 10 | 0.16 | 3.66 | – |
| COc1ccc(NC(=O)c2cccc(C(F)(F)F)c2)cc1OC1CCN(C(=O)c2cccnc2)CC1 | > 10 | > 10 | > 10 | – |
| Cc1ccc(NC(=O)c2cc(C(C)(C)C)on2)cc1OC1CCN(C(=O)c2cccnc2)CC1 | > 10 | 0.34 | 9.92 | – |
| Cc1ccc(NC(=O)Nc2ccc(Cl)c(C(F)(F)F)c2)cc1OC1CCN(C(=O)c2cccnc2)CC1 | 3.3 | 2.6 | 0.78 | – |
| Cc1ccc(NC(=O)c2cnc3ccccc3c2)cc1OC1CCN(C(=O)c2cccnc2)CC1 | > 10 | 5.55 | > 10 | – |
| Cc1ccc(NC(=O)c2cc(F)cc(C(F)(F)F)c2)cc1OC1CCN(C(=O)c2cccnc2)CC1 | > 10 | 0.15 | 4.56 | – |
| Cc1ccc(NC(=O)c2ccc(CN3CCN(C)CC3)cc2)cc1Nc1nccc(-c2cccnc2)n1 [IMATINIB] | > 10 | 0.4 | 0.12 | GI50 [3]: 0.039 µM; GI50 [4]: 3 µM; GI50 [5]: 1.29 µM; GI50 [6]: 2.49 µM; GI50 [7]: 0.1 µM; GI50 [8]: 6.67 µM; GI50 [9]: 0.008 µM; GI50 (MV4-11): > 10 µM; GI50 [10]: 0.014 µM; GI50 [11]: > 10 µM; GI50 [12]: > 10 µM; GI50 [13]: > 10 µM; GI50 [14]: > 10 µM; GI50 [15]: > 10 µM; GI50 at 72 h [16]: > 10 µM; GI50 at 72 h [17]: > 10 µM |
| Cc1ccc(NC(=O)c2ccc(C)c(C(F)(F)F)c2)cc1OC1CCN(C(=O)c2ccncc2)CC1 | 6.39 | 0.031 | 2.32 | – |
| O=C(Nc1cccc(OC2CCCN(C(=O)c3cccnc3)C2)c1)c1cccc(C(F)(F)F)c1 (configuration not stated) | 8.07 | 8.07 | > 10 | – |
| O=C(Nc1cccc(OC2CCN(C(=O)c3cccnc3)CC2)c1)c1cccc(C(F)(F)F)c1 | > 10 | 0.49 | > 10 | – |
| C=CC(=O)N1CCC(Oc2cc(NC(=O)c3cccc(C(F)(F)F)c3)ccc2C)CC1 | > 10 | 0.62 | 8.36 | – |
| Cc1ccc(NC(=O)c2cccc(C(F)(F)F)c2)cc1OCCNC(=O)c1cccnc1 | > 10 | 7.94 | > 10 | – |
| Cc1ccc(NC(=O)c2ccc(C)c(C(F)(F)F)c2)cc1OC1CCN(C(=O)c2cncs2)CC1 | > 10 | 0.1 | 5.24 | – |
| Cc1ccc(NC(=O)c2cccc(C(F)(F)F)c2)cc1OC1CCN(C(=O)c2ccno2)CC1 | > 10 | 0.22 | 0.16 | – |
| CCC(=O)N1CCC(Oc2cc(NC(=O)c3cccc(C(F)(F)F)c3)ccc2C)CC1 | > 10 | 1.55 | > 10 | – |
| O=C(Nc1cccc(OC2CCCN(C(=O)c3ccno3)C2)c1)c1cccc(C(F)(F)F)c1 (configuration not stated) | > 10 | > 10 | > 10 | – |
| Cc1ccc(NC(=O)c2cccc(C(F)(F)F)n2)cc1OC1CCN(C(=O)c2ccno2)CC1 | > 10 | > 10 | > 10 | – |
| Cc1ccc(NC(=O)c2cc(Cl)cc(C(F)(F)F)c2)cc1OC1CCN(C(=O)c2ccno2)CC1 | > 10 | 0.15 | 1.95 | – |
| Cc1ccc(NC(=O)c2ccc3c(c2)OCO3)cc1OC1CCN(C(=O)c2cccnc2)CC1 | > 10 | 4.8 | > 10 | – |
| O=C(Nc1ccc(Cl)c(OC2CCN(C(=O)c3cccnc3)CC2)c1)c1cccc(C(F)(F)F)c1 | > 10 | 0.96 | 2.8 | – |
| Cc1ccc(NC(=O)c2cccc(C(F)(F)F)c2)cc1OCCNC(=O)c1ccno1 | > 10 | 9.97 | > 10 | – |
| CCN(CC)CCNC(=O)c1c(C)[nH]c(/C=C2\C(=O)Nc3ccc(F)cc32)c1C [SUNITINIB] | 2.78 | 0.078 | 1 | GI50 [3]: 0.009 µM; GI50 [18]: 0.002 µM; GI50 [6]: 0.02 µM; GI50 [8]: 0.053 µM; GI50 [19]: 1.38 µM; GI50 [9]: 0.041 µM; GI50 (MV4-11): 0.001 µM; GI50 [10]: 0.11 µM; GI50 [11]: 2.01 µM; GI50 [20]: 1.2 µM; GI50 [21]: 1.1 µM; GI50 [12]: 1.7 µM; GI50 [13]: 0.005 µM; GI50 [14]: 0.001 µM; GI50 [15]: 0.87 µM; GI50 at 72 h [16]: 2.48 µM; GI50 at 72 h [17]: 2.03 µM |
| Cc1ccc(NC(=O)c2cccc(C(F)(F)F)n2)cc1OC1CCN(C(=O)c2cccnc2)CC1 | > 10 | > 10 | > 10 | – |
| Cc1ccc(NC(=O)c2ccc(C)c(C(F)(F)F)c2)cc1OC1CCN(C(=O)c2ccno2)CC1 | 8.94 | 0.065 | 1.96 | – |
